Here are results for 5 compounds from ChEMBL document CHEMBL3352635 (Bioorg Med Chem Lett, 2014).

Structures are written as SMILES.

Series [1] has as its system Rattus norvegicus. In words: Toxicity in rat assessed as gastric lesion and ulcer area at 200 mg/kg, po after 5 hrs. It counts as organism-based, Stomach. The note with it: in vivo. The arrangement: dose 200 mg/kg, route oral.
Series [2] can be described thus: AUC in Sprague-Dawley rat at 30 mg/kg, po. It counts as ADME, organism-based. The arrangement: dose 30 mg/kg, route oral. The settings on record: plasma. An outline of the steps: (§1)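 Plasma parent-drug concentration followed over time up to 8 h. AUC in µg*h/mL from the concentration–time profile. Cmax and Tmax taken from the profile.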
Series [3] in a line: AUC in Wistar rat at 30 mg/kg, po. The series is classed as ADME, organism-based. The note with it: plasma. The arrangement: dose 30 mg/kg, route oral. The essentials:
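Single oral dosing in Wistar rats to compare […]. Aspirin at 30 mg/kg or the prodrug at 44.83 mg/kg (equimolar to 30 mg/kg aspirin). Plasma aspirin measured over time. AUC in µg*h/mL.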

Series [4] relates to Rattus norvegicus. In words: Antiplatelet activity in Sprague-Dawley rat assessed as inhibition of TXB2 formation at 30 mg/kg, po od after 7 days by EIA relative to vehicle-treated control. The note with it: 168 h. The series is classed as functional. An outline of the steps: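 Sprague–Dawley rats dosed orally once daily for 7 days with aspirin 30 mg/kg or prodrug 44.82 mg/kg (equimolar), with vehicle 1 ml/kg as control. Serum TXB2 levels estimated. Inhibition expressed as % reduction versus vehicle.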

Series [5] in a line: in vivo. The note with it: Sprague-Dawley, rat, po, 10 mg/kg.
Series [6] can be described thus: in vivo. The settings on record: Sprague-Dawley, rat, plasma, po, 10 mg/kg.
A short description of series [7]: in vivo. The note with it: Sprague-Dawley, rat, plasma, po, 10 mg/kg. This is another data set of the same source.
Series [8] is described as follows: in vivo. The settings on record: Sprague-Dawley, rat, plasma, po, 10 mg/kg. This is another data set of the same source.
A short description of series [9]: in vivo. The note with it: Sprague-Dawley, rat, po, 10 mg/kg. This is another data set of the same source.
Series [10] is described as follows: Metabolic stability in simulated gastric fluid assessed as compound remaining at pH 1.2 after 10 mins by HPLC analysis. The series is classed as ADME. The note with it: read-out: Stability. An outline of the steps:
(§2)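 Compounds incubated at 37 °C in simulated gastric fluid (pH 1.2), simulated intestinal fluid (pH 6.8) or 100% human plasma for up to 180 min. […] Half-life estimated from the decay.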

A short description of series [11]: Metabolic stability in simulated gastric fluid assessed as compound remaining at pH 1.2 after 60 mins by HPLC analysis. The series is classed as ADME. The settings on record: read-out: Stability. An outline of the steps: as §2
A short description of series [12]: Metabolic stability in simulated gastric fluid assessed as compound remaining at pH 1.2 after 120 mins by HPLC analysis. It counts as ADME. The settings on record: read-out: Stability. An outline of the steps:
as §2

Series [13] in a line: Metabolic stability in simulated gastric fluid assessed as compound remaining at pH 1.2 after 15 mins by HPLC analysis. It counts as ADME. The settings on record: read-out: Stability. The essentials: as §2
The nature of series [14]: Half life in simulated gastric fluid at pH 1.2 by HPLC analysis. The series is classed as ADME. An outline of the steps: as §2
A short description of series [15]: Metabolic stability in simulated gastric fluid assessed as compound remaining at pH 1.2 after 180 mins by HPLC analysis. The series is classed as ADME. The note with it: read-out: Stability. An outline of the steps:
as §2

Series [16] in a line: Metabolic stability in simulated gastric fluid assessed as compound remaining at pH 1.2 after 30 mins by HPLC analysis. The series is classed as ADME. The note with it: read-out: Stability. An outline of the steps: as §2
Series [17] is described as follows: Metabolic stability in simulated gastric fluid assessed as compound remaining at pH 1.2 measured immediately by HPLC analysis. The series is classed as ADME. The note with it: read-out: Stability. An outline of the steps:
as §2

The nature of series [18]: Metabolic stability in simulated gastric fluid assessed as compound remaining at pH 1.2 after 5 mins by HPLC analysis. The settings on record: read-out: Stability. It counts as ADME. The essentials: as §2
Series [19] is described as follows: AUC in Sprague-Dawley rat at 44.83 mg/kg, po. The series is classed as ADME, organism-based. Further details: dose 44.83 mg/kg, route oral. The note with it: plasma. The essentials: as §1

As to `CC(=O)Oc1ccccc1C(=O)O` [ASPIRIN], the Activity in the series with Rattus norvegicus [1] was found to be 93 mm2. For the same compound, the AUC (as a rule, the area under the concentration-time curve, a measure of exposure) in [2] was 91100 ng·h/mL; in series [3], 437000 ng·h/mL. In addition, in the series with Rattus norvegicus [4], the inhibition in vivo (in general, the share of the control response that was lost under treatment) at 30 mg/kg was determined as 76%.

Take `COc1ccc2cc([C@H](C)C(=O)O)ccc2c1` [NAPROXEN]: in “in vivo [5]”, the Cmax (commonly the peak of the concentration-time curve) at 0.25 h amounted to 55000 ng/mL. In “in vivo [6]”, the maximum concentration (Cmax) at 8 h was below 15000 ng/mL. In “in vivo [7]”, this compound yielded a Cmax at 2 h above 30000 ng/mL. The compound further returned a Cmax at 4 h in “in vivo [8]” above 20000 ng/mL. Besides, the Tmax – broadly, the time at which the peak concentration occurs – in the series “in vivo [9]” was 0.25 h.

With `CCCCC(OC(=O)[C@@H](C)c1ccc2cc(OC)ccc2c1)O[N+](=O)[O-]` (stereo partly drawn), the remaining at 10 min in [10] is 96%. Also, the remaining at 1 h in series [11] was 87%. Moreover, the remaining at 2 h in series [12] was 80%. Also, the remaining at 0.25 h in series [13] is 87%. Also, the half-life (usually the time in which the quantity being followed falls by half) in [14] is above 3 h. For the same compound, the remaining at 3 h in series [15] was 71%. Besides, the remaining at 0.5 h in [16] was 87%. In series [17], the remaining at 0 min was 100%. For the same compound, the remaining at 5 min in series [18] was 98%.

In turn, `CCC(OC(=O)c1ccccc1OC(C)=O)O[N+](=O)[O-]` (stereo not drawn) displayed an AUC in series [19] of 53600 ng·h/mL.

With `CCCC(OC(=O)[C@@H](C)c1ccc2cc(OC)ccc2c1)O[N+](=O)[O-]` (stereo partly drawn), the remaining at 10 min in series [10] is 94%. Further, the remaining at 1 h in series [11] is 75%. In series [12], the remaining at 2 h was 58%. Further, in series [13], the remaining at 0.25 h was 83%. In addition, the half-life in series [14] is below 3 h. For the same compound, the remaining at 3 h in [15] is 39%. Also, in [16], the remaining at 0.5 h was 83%. Besides, in series [17], the remaining at 0 min is 100%. Moreover, in series [18], the remaining at 5 min was 96%.
